Where “and” joins values, the source holds several entries; their conditions need not be identical. Equal entries are not always repeated.
Assays:
Canis familiaris [1] = assay: Hemodynamic activity in anesthetized dog as percent change in blood pressure from baseline (123 mmHg) at 0.1 mg/kg administered intravenously; type: functional, Canis lupus familiaris; details: route intravenous
Summary of the method: (§1)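 Acutely instrumented anesthetized dogs (n = 6), 30-min control period. Compound in 0.9% saline, or dilute HCl diluted with saline, at 0.1 mL/kg iv over 1 min. At least four ascending half-log doses, 10 min apart, one compound per animal. Recorded: LV dP/dtmax, heart rate, aortic pressure and forelimb resistance. Values are maximum response from control average ± SEM.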

Canis familiaris [2] = assay: Hemodynamic activity in anesthetized dog as percent change in left ventricular myocardial activity from baseline (2271 mmHg/s) at 0.03 mg/kg administered intravenously; type: functional, Canis lupus familiaris, Heart left ventricle; details: route intravenous; summary of the method: as §1
Canis familiaris [3] = assay: Hemodynamic activity in anesthetized dog as percent change in fore limb resistance from baseline (2.77 mmHg/mL/min) at 0.001 mg/kg administered intravenously; type: functional, Canis lupus familiaris; details: route intravenous; summary of the method: as §1
Canis familiaris [4] = organism: Canis familiaris; assay: Ratio of positive inotropic activity to peripheral Vasodilator activity in dogs; type: functional, Canis lupus familiaris
Summary of the method: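 Inotropic ED20 is the iv bolus dose giving a 20% rise in dP/dtmax in anesthetized dogs. Vasodilator ED20 is the bolus dose into the brachial cannula of a constant-flow perfused forelimb (pentobarbital 30 mg/kg iv then 3.0 mg/kg/h, heparinized) giving a 20% fall in perfusion pressure. Each ED20 was taken from its dose-response curve; the ratio is PI/PV.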

Canis familiaris [5] = assay: Cardiovascular activity in presence of beta-adrenoceptor blockade in dogs as percent change in blood pressure from base line (109/88 mmHg) at 0.01 mg/kg dose given 15 min after nadolol; -10/-13; type: functional, Canis lupus familiaris
Canis familiaris [6] = assay: Cardiovascular activity in presence of beta-adrenoceptor blockade in dogs as percent change in left ventricular myocardial contractility from base line (2327 mmHg/s) at 0.01 mg/kg dose before nadolol administration
Canis familiaris [7] = assay: Weight of thrombus after 60 min of 10 ug/kg/min; type: functional, Canis lupus familiaris
Summary of the method: (§2)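 Anesthetized adult dogs were given sodium pentobarbital (32 mg/kg iv), intubated and artificially respired, then allowed 30 min to stabilize after surgery. Circumflex coronary thrombosis was induced by delivering 50 μA through an intraluminal silver-coated copper electrode, which denuded the endothelium. Continuous drug or saline infusion began 15 min before current onset and ran throughout, with one treatment per animal. After 60 min of stimulation the thrombus was dissected and weighed.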

Canis familiaris [8] = assay: Cardiovascular activity in presence of beta-adrenoceptor blockade in dogs as percent change in left ventricular myocardial contractility from base line (1869 mmHg/s) at 0.01 mg/kg dose given 15 min after nadolol; type: functional, Canis lupus familiaris, Heart left ventricle
Canis familiaris [9] = assay: Hemodynamic activity in anesthetized dog as percent change in fore limb resistance from baseline (2.77 mmHg/mL/min) at 0.01 mg/kg administered intravenously; type: functional, Canis lupus familiaris; details: route intravenous; summary of the method: as §1
Canis familiaris [10] = assay: Hemodynamic activity in anesthetized dog as percent change in heart rate from baseline (152 bpm) at 0.001 mg/kg administered intravenously; type: functional, Canis lupus familiaris; details: route intravenous; summary of the method: as §1
Canis familiaris [11] = assay: Hemodynamic activity in anesthetized dog as percent change in heart rate from baseline (152 bpm) at 0.03 mg/kg administered intravenously; type: functional, Canis lupus familiaris; details: route intravenous; summary of the method: as §1
Canis familiaris [12] = assay: Hemodynamic activity in anesthetized dog as percent change in fore limb resistance from baseline (2.77 mmHg/mL/min) at 0.1 mg/kg administered intravenously; type: functional, Canis lupus familiaris; details: route intravenous; summary of the method: as §1
Canis familiaris [13] = assay: Cardiovascular activity in presence of beta-adrenoceptor blockade in dogs as percent change in heart rate from base line (136 bpm) at 0.01 mg/kg; type: functional, Canis lupus familiaris
Canis familiaris [14] = assay: Cardiovascular activity in presence of beta-adrenoceptor blockade in dogs as percent change in forelimb vascular resistance from base line (5.23 mmHg/mL/min) at 0.01 mg/kg given 15 min after nadolol; type: functional, Canis lupus familiaris
Canis familiaris [15] = assay: Weight of thrombus after 60 min of 1 ug/kg/min; type: functional, Canis lupus familiaris
Summary of the method: (§3)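 Pentobarbital-anesthetized (32 mg/kg iv), ventilated dogs, allowed 30 min to stabilize. Continuous infusion of compound (1.0, 3.0 or 10.0 μg/kg/min) or saline began 15 min before 50 μA current was applied to an intraluminal electrode in the circumflex coronary artery. After 60 min of stimulation the animals were euthanized and the thrombus dissected and weighed. One treatment per animal.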

Canis familiaris [16] = assay: Percentage increase in left ventricular contractility in anesthetized dog; type: functional, Canis lupus familiaris, Heart left ventricle
Homo sapiens [17] = organism: Homo sapiens; assay: In vitro inhibition of ADP stimulated platelet aggregation in human whole blood; type: functional
Summary of the method: (§4)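 Human whole blood from aspirin/NSAID-free fasted donors, read by impedance aggregometry 5 min after adding ADP or collagen. Aggregation expressed as % of control (2-6 replicates), plotted against log drug concentration; IC50 obtained by extrapolation.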

Homo sapiens [18] = organism: Homo sapiens; assay: In vitro inhibition of collagen stimulated platelet aggregation in human thrombocyte enriched plasma; type: functional
Summary of the method: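 Human platelet-rich plasma from aspirin/NSAID-free donors, adjusted to 250 000 platelets/μL with platelet-poor plasma. Drug in DMSO/saline (1% DMSO final) was added before ADP or collagen, with doses set by titration. Read-out was aggregation extent (ADP, curve height) or rate (collagen, major slope) as % of saline control.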

Canis familiaris [19] = assay: Hemodynamic activity in anesthetized dog as percent change from baseline (2271 mmHg/s) in left ventricular myocardial activity at 0.1 mg/kg administered intravenously; type: functional, Canis lupus familiaris, Heart left ventricle; details: route intravenous
[20] = Partition coefficient (logP); type: physicochemical; details: octanol/water
Canis familiaris [21] = assay: (§5) Decrease in thrombus weight in anesthetized dog coronary artery; type: functional, Canis lupus familiaris; summary of the method: as §3
Canis familiaris [22] = assay: as §5; type: functional, Canis lupus familiaris; summary of the method: as §3; remark: listed apart in the source
Canis familiaris [23] = assay: Hemodynamic activity in anesthetized dog as percent change in blood pressure from baseline (123 mmHg) at 0.01 mg/kg administered intravenously; type: functional, Canis lupus familiaris; details: route intravenous; summary of the method: as §1
Canis familiaris [24] = organism: Canis familiaris; assay: 50% increase in myocardial contractility (dP/dT max) in dogs; type: functional, Canis lupus familiaris, Myocardium; summary of the method: as §1
Canis familiaris [25] = assay: Hemodynamic activity in anesthetized dog as percent change in blood pressure from baseline (123 mmHg) at 0.001 mg/kg administered intravenously; type: functional, Canis lupus familiaris; details: route intravenous; summary of the method: as §1
Canis familiaris [26] = assay: Cardiovascular activity in presence of beta-adrenoceptor blockade in dogs as percent change in heart rate from base line (121 bpm) at 0.01 mg/kg; type: functional, Canis lupus familiaris
Canis familiaris [27] = assay: Hemodynamic activity in anesthetized dog as percent change in left ventricular myocardial activity from baseline (2271 mmHg/s) at 0.001 mg/kg administered intravenously; type: functional, Canis lupus familiaris, Heart left ventricle; details: route intravenous; summary of the method: as §1
Canis familiaris [28] = assay: Hemodynamic activity in anesthetized dog as percent change in blood pressure from baseline (123 mmHg) at 0.003 mg/kg administered intravenously; type: functional, Canis lupus familiaris; details: route intravenous; summary of the method: as §1
Canis familiaris [29] = assay: Hemodynamic activity in anesthetized dog as percent change in fore limb resistance from baseline (2.77 mmHg/mL/min) at 0.003 mg/kg administered intravenously; type: functional, Canis lupus familiaris; details: route intravenous; summary of the method: as §1
Canis familiaris [30] = assay: Hemodynamic activity in anesthetized dog as percent change in heart rate from baseline (152 bpm) at 0.1 mg/kg administered intravenously; type: functional, Canis lupus familiaris; details: route intravenous; summary of the method: as §1
Canis familiaris [31] = assay: Hemodynamic activity in anesthetized dog as percent change in heart rate from baseline (152 bpm) at 0.003 mg/kg administered intravenously; type: functional, Canis lupus familiaris; details: route intravenous; summary of the method: as §1
Canis familiaris [32] = assay: Weight of thrombus after 60 min of 3 ug/kg/min; type: functional, Canis lupus familiaris; summary of the method: as §2
Canis familiaris [33] = assay: Hemodynamic activity in anesthetized dog as percent change in blood pressure from baseline (123 mmHg) at 0.03 mg/kg administered intravenously; type: functional, Canis lupus familiaris; details: route intravenous; summary of the method: as §1
Homo sapiens [34] = organism: Homo sapiens; assay: In vitro inhibition of collagen stimulated platelet aggregation in human whole blood; type: functional; summary of the method: as §4
Canis familiaris [35] = assay: Hemodynamic activity in anesthetized dog as percent change in blood pressure from baseline (123 mmHg) at 0.3 mg/kg administered intravenously; type: functional, Canis lupus familiaris; details: route intravenous; summary of the method: as §1

CC1CC(=O)NN=C1/C=C/c1ccc(-n2ccnc2)cc1.Cl (stereo not given)
Change (Canis familiaris [1]): -35% | Change (Canis familiaris [2]): 117% | Change (Canis familiaris [3]): 0.3% | Ratio (Canis familiaris [4]): 1.29 | Change (Canis familiaris [5]): -10% | Change (Canis familiaris [6]): 56% | Thrombus weight (Canis familiaris [7]): 10 mg | Change (Canis familiaris [8]): 25% | Change (Canis familiaris [9]): -36% | Change (Canis familiaris [10]): 0.2% | Change (Canis familiaris [11]): 23% | Change (Canis familiaris [12]): -58% | Change (Canis familiaris [13]): 18% | Change (Canis familiaris [14]): -13% | Thrombus weight (Canis familiaris [15]): 10.7 mg | Increase (Canis familiaris [16]): 77% and 103% | IC50 (Homo sapiens [17]): 90 nM | IC50 (Homo sapiens [18]): 30 nM | Change (Canis familiaris [19]): 134% | logP [20]: 1.71 | Inhibition (Canis familiaris [21]): 40% | Inhibition (Canis familiaris [22]): 65% and 44% | Change (Canis familiaris [23]): -13% | Dose (Canis familiaris [24]): 8 µg/kg | Change (Canis familiaris [25]): -2% | Change (Canis familiaris [26]): 6% | Change (Canis familiaris [27]): 2% | Change (Canis familiaris [28]): -5% | Change (Canis familiaris [29]): -15% | Change (Canis familiaris [30]): 28% | Change (Canis familiaris [31]): 5% | Thrombus weight (Canis familiaris [32]): 6.3 mg | Change (Canis familiaris [33]): -24% | IC50 (Homo sapiens [34]): 1.5 nM | Change (Canis familiaris [35]): -40%

— ChEMBL document CHEMBL1124387, “Cardiotonic agents. 9. Synthesis and biological evaluation of a series of (E)-4,5-dihydro-6-[2-[4-(1H-imidazol-1-yl)phenyl]ethenyl]-3 (2H)-pyridazinones: a novel class of compounds with positive inotropic, antithrombotic, and vasodilatory activities for the treatment of congestive heart failure” (J Med Chem, 1989)
